Experimental data from publication PMC4759708 (CPT: Pharmacometrics & Systems Pharmacology, 2015).
“And” between values parts separate entries of the source, which are not always exact repeats. Equal entries are not always repeated. Where two headings read alike, the source gives them in different places.

Tests used:
[1] = test system: LPS-stimulated TNFα release; settings: read-out: IC50, TNFα release in the same (human whole blood) assay; cited from earlier work
p38α [2] = molecular target: T1, p38α (Homo sapiens, UniProt Q16539); test: In-house p38α inhibition, ELISA; type: biochemical; settings: read-out: IC50 on p38α (ELISA); in-house studies
T1 sequence (Q16539 whole entry): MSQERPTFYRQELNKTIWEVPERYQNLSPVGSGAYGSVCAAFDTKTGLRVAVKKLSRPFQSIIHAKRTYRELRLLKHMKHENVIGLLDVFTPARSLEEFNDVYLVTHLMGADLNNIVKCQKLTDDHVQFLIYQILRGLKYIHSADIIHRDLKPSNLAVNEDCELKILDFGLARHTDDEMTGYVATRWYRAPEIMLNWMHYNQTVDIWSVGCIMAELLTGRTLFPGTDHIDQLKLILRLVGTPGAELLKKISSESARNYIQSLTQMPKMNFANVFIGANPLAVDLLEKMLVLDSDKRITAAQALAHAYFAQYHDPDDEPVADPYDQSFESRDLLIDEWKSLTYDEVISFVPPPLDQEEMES

P-glycoprotein = P-glycoprotein (Homo sapiens, UniProt P08183); test: Caco-2 model of intestinal uptake/efflux; type: in vitro ADME; settings: unpublished data
Sequence of P-glycoprotein (P08183 whole entry): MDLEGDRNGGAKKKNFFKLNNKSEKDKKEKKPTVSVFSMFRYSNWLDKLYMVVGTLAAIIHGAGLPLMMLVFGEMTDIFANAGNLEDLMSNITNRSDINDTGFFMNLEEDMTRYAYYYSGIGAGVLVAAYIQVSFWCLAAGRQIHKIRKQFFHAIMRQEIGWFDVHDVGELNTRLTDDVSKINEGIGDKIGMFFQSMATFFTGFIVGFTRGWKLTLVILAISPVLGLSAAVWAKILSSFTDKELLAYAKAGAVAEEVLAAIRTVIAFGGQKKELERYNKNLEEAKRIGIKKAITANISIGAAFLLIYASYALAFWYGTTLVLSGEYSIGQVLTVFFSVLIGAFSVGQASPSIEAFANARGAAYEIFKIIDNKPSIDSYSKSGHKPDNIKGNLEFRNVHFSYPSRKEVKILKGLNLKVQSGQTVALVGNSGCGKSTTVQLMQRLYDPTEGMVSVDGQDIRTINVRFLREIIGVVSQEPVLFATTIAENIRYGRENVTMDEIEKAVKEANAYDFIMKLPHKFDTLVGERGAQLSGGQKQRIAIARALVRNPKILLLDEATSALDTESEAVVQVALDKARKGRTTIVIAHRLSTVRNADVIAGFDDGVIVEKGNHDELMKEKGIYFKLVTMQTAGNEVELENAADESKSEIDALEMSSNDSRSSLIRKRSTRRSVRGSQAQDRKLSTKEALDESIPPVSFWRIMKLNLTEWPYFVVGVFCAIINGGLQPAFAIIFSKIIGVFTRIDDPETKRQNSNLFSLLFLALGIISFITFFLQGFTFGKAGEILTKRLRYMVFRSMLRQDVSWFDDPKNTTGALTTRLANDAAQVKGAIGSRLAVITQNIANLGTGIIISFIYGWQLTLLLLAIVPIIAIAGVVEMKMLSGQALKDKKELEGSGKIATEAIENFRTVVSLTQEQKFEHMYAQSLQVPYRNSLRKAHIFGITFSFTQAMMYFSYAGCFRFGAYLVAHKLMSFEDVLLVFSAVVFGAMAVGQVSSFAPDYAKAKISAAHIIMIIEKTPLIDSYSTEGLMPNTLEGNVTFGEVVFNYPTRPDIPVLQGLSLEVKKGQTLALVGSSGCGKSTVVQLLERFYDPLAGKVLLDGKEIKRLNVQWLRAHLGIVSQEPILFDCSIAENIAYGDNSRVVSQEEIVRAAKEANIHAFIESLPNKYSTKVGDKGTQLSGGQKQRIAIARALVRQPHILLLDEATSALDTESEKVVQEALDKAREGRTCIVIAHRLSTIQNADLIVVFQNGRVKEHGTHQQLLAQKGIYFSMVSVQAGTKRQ

[3] = test system: LPS-stimulated TNFα release; test: LPS-stimulated TNFα release in the human whole blood assay; type: cell-based
[4] = Population pharmacokinetics of oral BCT197 in healthy volunteers; type: in vivo, human
Outline: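 Healthy male and non-childbearing female volunteers aged 18–50 y (BMI 18–30 kg/m²) took ascending single doses or once-daily doses for 14 days. Oral solution was used for 0.1–3 mg and tablets for ≥5 mg. Plasma drug was fitted by nonlinear mixed-effects modelling (FOCE Lindström Bates), with lognormal between-subject variability and tablet mixed zero/first-order absorption. Bootstrap used 500 iterations.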

Thermodynamic solubility = type: physicochemical
[5] = Safety and tolerability in healthy subjects; type: in vivo, human; settings: data not shown
[6] = Tissue distribution in pigmented and albino rats; type: in vivo; settings: pigmented vs albino, unpublished data
p38α [7] = molecular target: T1, p38α; test: In-house p38α inhibition, radiometric; type: biochemical; settings: read-out: IC50 on p38α (radiometric); in-house studies
[8] = test system: ex vivo LPS-induced TNFα secretion; type: in vivo, human
Outline: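 Healthy adults received randomized, double-blind, placebo-controlled oral doses: ascending single doses of 0.1–75 mg, or once daily for 14 days. Blood was challenged with LPS ex vivo and TNFα measured. An indirect response model with negative feedback on outflow and a 24-h oscillatory baseline was fitted to drug and placebo data together. Individual Bayesian PK estimates served as input. IC50 was a fraction of predose baseline. Bootstrap used 500 iterations.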

[9] = COPD patients; intermittent short-term dosing 75 mg on days 1 and 6; cited from earlier work
serum levels of TNFα = test: Serum TNFα levels after in vivo intravenous LPS challenge; set-up: species or system human; settings: data not shown
Outline: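 Healthy subjects received a single oral dose, then an intravenous LPS challenge, and serum TNFα was measured. They fasted 10 h before dosing and 4 h after. Apart from the dosing fluid, no fluid was allowed from 2 h before to 2 h after dosing.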

[10] = test system: LPS-stimulated TNFα ex vivo; settings: patients treated, same bioassay; cited from earlier work
[11] = population mean, final estimate

Cc1c(F)cc(C(=O)NC2CC2)cc1-c1ccc(C(=O)NCC(C)(C)C)cn1 [losmapimod]
IC50 [1]: 25 nM

CNC(=O)c1ccc(C)c(-n2c(C)cc(OCc3ccc(F)cc3F)c(Br)c2=O)c1 [PH‐797804]
IC50 [1]: 85 nM

Cc1ccc(C(=O)NC2CC2)cc1-n1ncc(C(=O)c2cccc(C#N)c2)c1N [BCT197]
IC50 (p38α [2]): 12 nM | saturation of low-affinity efflux pump, most likely P-glycoprotein (P-glycoprotein): not saturated up to 0.1 mg/mL | IC50 ([3]; read-out: IC50 (total drug), LPS-stimulated TNFα release, human whole blood assay, total drug): 51 nM | IC50 ([3]; read-out: free IC50, LPS-stimulated TNFα release, human whole blood assay, free drug): 24 nM | Bmax, total binding capacity (tissue binding) ([4]; bootstrap median and 90% CI): 507 [308;806] µg | K1b, first order transfer rate from central compartment into shunt compartment ([4]; bootstrap median and 90% CI): 0.0105 [0.00791;0.0132] 1/h | Kt=Kint1, first-order oral absorption rate constant of tablet ([4]; bootstrap median and 90% CI): 1.13 [0.934;1.42] 1/h | Rate, zero order oral absorption rate (tablet) ([4]; bootstrap median and 90% CI): 2310 [2170;2530] µg/h | V1/F, volume of central compartment ([4]; bootstrap median and 90% CI): 71.5 [58.1;98.7] L | fc, fraction of oral dose (tablet) absorbed in a zero-order fashion ([4]; bootstrap median and 90% CI): 0.342 [0.291;0.392] | CL/F, oral drug clearance ([4]; bootstrap median and 90% CI, 500 iterations): 1.77 [1.47;2.05] L/h | rise in drug levels in reaching steady-state ([4]; once-daily regimen, on average): 3 fold | time of double peak behavior postdose ([4]; plasma concentration profile): 18 to 24 h | Bmax, total binding capacity (tissue binding) [4, 11]: 500 µg | K1b, first order transfer rate from central compartment into shunt compartment [4, 11]: 0.0106 h⁻¹ | Kt=Kint1, first-order oral absorption rate constant of tablet [4, 11]: 1.12 h⁻¹ | V1/F, volume of central compartment [4, 11]: 71.9 L | V2/F, volume of peripheral compartment [4, 11]: 25.5 L | CL/F, oral drug clearance ([4]; population mean, final estimate, healthy volunteers, oral 0.1-75 mg): 1.76 L/h | fc, fraction of oral dose (tablet) absorbed in a zero-order fashion ([4]; population mean, final estimate, modeled in logit domain and back transformed): 0.344 | Ks, first-order oral absorption rate constant of solution ([4]; population mean, fixed): 5 (fixed) 1/h | Tlag, absorption lag time ([4]; population mean, fixed): 0.232 (fixed) h | Tpump, shunt compartment emptying lag time ([4]; population mean, fixed): 18 (fixed) h | fraction (fc) of dose absorbed by the first-order process ([4]; tablets, mixed-order absorption model, on average): 66% | pH-independent thermodynamic solubility (Thermodynamic solubility): ~0.2 mg/mL | Tolerability, continuous dosing ([5]; continuous dosing of 10 mg): acneiform skin rashes | Tolerability, single high doses ([5]; single high doses up to 75 mg): well tolerated | tissue distribution / retention in melanin-containing tissues [6]: remained much longer detectable in the skin and eye of the pigmented but not albino animal | IC50 (p38α [7]): 37 nM | IC50, concentration at half maximum inhibition ([8]; bootstrap median and 90% CI): 44.3 [30.6;65.5] µg/L | Imax, maximum inhibition ([8]; bootstrap median and 90% CI): 0.668 [0.6121;0.752] | Kout, first order degradation rate of drug response ([8]; bootstrap median and 90% CI): 0.353 [0.170;0.592] 1/h | Ktol, first order production rate of negative feedback ([8]; bootstrap median and 90% CI): 0.00281 [0.00173;0.00529] 1/h | Maximum inhibition from baseline (Imax), plateau in the typical individual ([8]; ex vivo LPS-induced TNFα secretion): about 66% | t1/2,ktol (rate constant governing tolerance) ([8]; human, in vivo): 252 h | Imax, maximum inhibition [8, 11]: 0.663 | Kout, first order degradation rate of drug response [8, 11]: 0.348 h⁻¹ | Ktol, first order production rate of negative feedback [8, 11]: 0.00276 h⁻¹ | IC50, concentration at half maximum inhibition ([8]; population mean, final estimate, plasma concentration, modeled as fraction of predose baseline): 44 µg/L and 44.3 µg/L | t1/2,kout (hysteresis in drug effect) ([8]; single dose): 2 h | lung function (FEV1) [9]: marked improvement | inhibition of serum levels of TNFα following in vivo intravenous LPS challenge (serum levels of TNFα; single oral administration of 20 mg): 96% | inhibition of serum levels of TNFα following in vivo intravenous LPS challenge (serum levels of TNFα; single oral administration of 75 mg): 97%

O=C(Nc1c(Cl)cncc1Cl)c1ccc(OC(F)F)c(OCC2CC2)c1 [rofluminast, roflumilast]
TNFα levels ex vivo [10]: significant suppression
